Assay outcomes from PubChem BioAssay.
Most compounds without a hit are left out; they make up all but 4.1% or so of the library.
Efflux pump inh = inhibitors of Candida antifungal efflux pumps expressed in yeast | actives 0.44% (n = 330,000) | S. cerevisiae Candida pump triplex, Nile Red efflux | inhibition, % at 10 µM | AID 485275;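 active = plate passing quality check with inhibition over a set limit, or well fluorescence over plate mean plus 4 SD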;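 note: Nile Red retained in pooled yeast measured as flow cytometry median fluorescence; higher means more Nile Red kept so more efflux inhibition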
TAG inh = triacylglycerol accumulation inhibition | H9c2 cells, Nile Red lipid (TAG) fluorescence; cells loaded with 200 µM oleic acid | inhibition, % at 12.5 µM | actives 0.66% (n = 230,000) | AID 651582;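 active = pattern-corrected inhibition of lipid staining of at least 50% with the nuclear-stain viability signal not falling by more than 50%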
AHR activator = human AHR activation; P35869; AHR-responsive luciferase reporter cells, luminescence; activation, % at 5 µM; actives 2.5% (n = 320,000); AID 2796; in the data active = activation above about 47%
Target sequence (P35869 whole entry, looked up): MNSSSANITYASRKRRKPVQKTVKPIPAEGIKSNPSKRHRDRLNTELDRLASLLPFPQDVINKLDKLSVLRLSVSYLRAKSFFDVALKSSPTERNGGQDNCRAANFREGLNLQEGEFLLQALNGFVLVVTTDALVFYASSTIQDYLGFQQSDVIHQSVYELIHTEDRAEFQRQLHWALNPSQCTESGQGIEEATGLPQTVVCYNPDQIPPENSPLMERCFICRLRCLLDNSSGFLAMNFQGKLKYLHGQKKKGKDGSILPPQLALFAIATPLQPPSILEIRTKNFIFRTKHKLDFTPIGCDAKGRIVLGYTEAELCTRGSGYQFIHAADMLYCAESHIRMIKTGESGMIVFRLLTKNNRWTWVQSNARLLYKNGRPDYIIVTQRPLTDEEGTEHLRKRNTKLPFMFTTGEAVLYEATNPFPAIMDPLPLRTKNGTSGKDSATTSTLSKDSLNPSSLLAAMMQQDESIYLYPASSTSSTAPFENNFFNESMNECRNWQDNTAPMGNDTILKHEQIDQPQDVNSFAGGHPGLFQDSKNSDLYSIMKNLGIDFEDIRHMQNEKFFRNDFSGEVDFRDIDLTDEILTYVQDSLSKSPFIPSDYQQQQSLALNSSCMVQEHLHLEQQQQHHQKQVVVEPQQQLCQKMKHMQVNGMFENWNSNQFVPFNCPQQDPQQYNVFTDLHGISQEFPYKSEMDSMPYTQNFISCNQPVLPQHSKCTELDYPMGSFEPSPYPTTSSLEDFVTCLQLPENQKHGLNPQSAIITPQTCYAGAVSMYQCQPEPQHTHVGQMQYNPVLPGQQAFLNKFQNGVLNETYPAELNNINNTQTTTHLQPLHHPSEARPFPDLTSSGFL
SMARCA2 act = activators of SMARCA2 function; MG213 cells, MMTV-luciferase reporter, dexamethasone, overnight; activation, % at 9.1 µM; actives 1% (n = 370,000); in the data active = activation above about 7.8%
Tb MetRS inh = Trypanosoma brucei MetRS inhibition; actives 0.4% (n = 360,000); purified T. brucei MetRS, ATP depletion, Kinase-Glo luminescence; inhibition, % at 11.9 µM;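 active = inhibition above a per-plate cutoff of the control wells' mean inhibition plus 3 SD, cut at about 5.5% in these data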
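Material: parasite MetRS enzyme / Replication: singlicate, one well per compound / Signal: luminescence of leftover ATP / Schedule: 2 h aminoacylation at 25 °C after 15 min preincubation / Medium: HEPES-MgCl2-KCl buffer plus DTT, spermine, BSA, pyrophosphatase / Doses: 11.9 µM single point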
Of the large screens only hits and unclear results are named; the others gave an inactive call.

O=C1CC(c2ccccc2)Oc2cc(O)cc(O)c21 (centres undefined)	none (no result: TAG inh)
COC(=O)[C@]12C[C@H](CC(=O)NCc3ccc(OC)c(OC)c3)C(=O)N(Cc3ccccc3)C1=C[C@H](C1CCCC1)O[C@@H]2C	none (no result: Efflux pump inh, TAG inh, AHR activator, Tb MetRS inh)
Nc1nc(N)nc(-c2ccccc2O)n1	none
Cc1[nH]c2ccccc2c1/C=N/NC(=O)c1cccs1	AHR activator 74.0
COc1ccc(S(=O)(=O)Nc2c(C(=O)O)[nH]c3ccccc23)cc1OC	AHR activator 54.6 (no result: TAG inh)
O=C(O)c1cccc(Nc2ncnc3ccccc23)c1	none (no result: TAG inh)
Cc1cccc(NC(=S)N/N=C(\c2ccccc2)C(C)C)c1	none (no result: TAG inh)
CN(C)CCCN(C(=O)/C=C/c1cccs1)c1nc2ccc(F)cc2s1	none
CN1C(=O)C(c2cn(C)c3ccccc23)(c2cn(C)c3ccccc23)c2ccccc21	none (no result: Efflux pump inh, TAG inh, AHR activator, Tb MetRS inh)
Fc1ccc(-c2cn3cc(C(F)(F)F)cc(Cl)c3n2)cc1	none
CCCCNC(=O)CSc1nc2ccc(N3CCOCC3)cc2c(=O)n1CCc1ccccc1	AHR activator 58 (no result: TAG inh)
CCOC(=O)[C@@]12CN(C(=O)OC(C)(C)C)CC=C1N(Cc1ccc(OC)cc1)C(=O)[C@H]2CC(=O)N1CCN(C(=O)C2CC2)CC1	none (no result: Efflux pump inh, TAG inh, AHR activator, Tb MetRS inh)
Cc1ccnc(NC(=O)CSc2cc(=O)n(C)c3ccccc23)c1	none
Cc1c(Br)c(C(=O)NCc2cc3cc(Cl)ccc3[nH]2)nn1C	none
COc1cccc(CNc2ncnc3ccc(-c4c(C)noc4C)cc23)c1	none
COc1cc(NC(=O)C2CCCCC2)c(OC)cc1NC(=O)c1ccco1	none
O=C(CSc1nc2ccccc2nc1N1CCCC1)N1CCN(C(c2ccccc2)c2ccccc2)CC1	none (no result: Efflux pump inh, TAG inh, AHR activator, Tb MetRS inh)
Cc1ccc(-c2cc(=O)c3cc(F)ccc3[nH]2)cc1	none (no result: TAG inh)
CCCc1ccc(/C=C2\C(=O)c3ccccc3C(O)=C2C(=O)OCC)cc1	Efflux pump inh 1.9 (no result: TAG inh, SMARCA2 act, Tb MetRS inh)
COc1cc(NC(=O)c2ccccc2-c2ccccc2)cc(OC)c1	AHR activator 47.8 (no result: TAG inh)
COc1cc(C(C)=O)ccc1OCC(=O)Nc1cc(Cl)ccc1-n1cncn1	none (no result: Efflux pump inh, AHR activator)
CC(C)=CCC/C(C)=C/CNC(=O)C[C@H]1C[C@H](C(=O)N2CCOCC2)[C@@]2(CCC3CCCC3)c3[nH]c4cc(-c5ccco5)ccc4c3CCN2C1=O	TAG inh 62 (no result: AHR activator)
O=c1c2oc3ccccc3c2[nH]c(=S)n1-c1ccccc1	AHR activator 66
Cc1ccccc1NC(=O)CC1C(=O)Nc2ccccc2N1CC(=O)N(C)C1CCS(=O)(=O)C1 (centres undefined)	AHR activator 60.0
COc1ccc(NC(=O)c2cccc3ccccc23)cc1	AHR activator 51.6
Oc1nc(Nc2cccc(Cl)c2)sc1/C=C1\C=Nc2ccccc21	AHR activator 117.4 (no result: TAG inh)
Cc1cccc(NC(=O)Nc2nc3ncccn3c2-c2ccccc2)c1	none (no result: Efflux pump inh, TAG inh, AHR activator, Tb MetRS inh)
CCOC(=O)[C@]12CCCC=C1N(CCCOC)C(=O)[C@@H]2CC(=O)N1CCSCC1	none (no result: Efflux pump inh, TAG inh, AHR activator, Tb MetRS inh)
Cn1cc(/C=N/NC(=O)c2ccccc2O)c2ccccc21	none (no result: TAG inh)
Cc1ccsc1/C=N/n1c(-c2cccnc2)n[nH]c1=S	AHR activator 60
O=C(/C=C/c1c(Cl)nc2ccccn12)N1CCCCC1	AHR activator 59 (no result: TAG inh)
COCC(=O)Nc1c(C(=O)Nc2ccccc2OC)oc2ccccc12	AHR activator 84 (no result: TAG inh)
S=c1[nH]nc(-c2cc(-c3ccccc3)n[nH]2)n1N=Cc1cccc(Oc2ccccc2)c1	none (no result: Efflux pump inh, TAG inh, AHR activator, Tb MetRS inh)
CC1CCc2c(sc(Nc3nc4c(F)cccc4s3)c2C(N)=O)C1 (centres undefined)	AHR activator 56 (no result: TAG inh)
Oc1c(C(Nc2ccccn2)c2ccccn2)ccc2cccnc12 (centres undefined)	none
CCN(CC)c1ccc(/C=N/NC(=O)c2cc3ccccc3[nH]2)cc1	AHR activator 58 (no result: TAG inh)
Cc1ccc(O)c(Nc2ncnc3ccc([N+](=O)[O-])cc23)c1	AHR activator 50.4 (no result: TAG inh)
Cc1ccc(C(=O)NC(=S)Nc2ccc3c(c2)OCCO3)c(C)c1	none
CC1=NN(C(N)=S)C(=O)C1N=Nc1ccc(C)cc1C (centres undefined)	AHR activator 67.1 (no result: TAG inh, Tb MetRS inh)
COc1ccc(S[C@]2(C(=O)N3CCN(c4ncccn4)CC3)CC(=O)N(c3ccc(Cl)cc3)[C@@H]2c2ccc(OC)cc2)cc1	none (no result: Efflux pump inh, TAG inh, AHR activator, Tb MetRS inh)
CC(C)C1N=C(c2ccc3c(c2)OCO3)CC(c2ccccc2O)N1 (centres undefined)	AHR activator 59 (no result: TAG inh)
Cc1ccc(-n2c(=S)[nH]c3c(oc4ccccc43)c2=O)cc1	none
COC(=O)/C(C#N)=C/c1c(N2CCN(c3ccc(OC)cc3)CC2)nc2c(C)cccn2c1=O	none (no result: TAG inh)
Nc1nc2c(ncn2[C@@H]2O[C@H](C(=O)N[C@H](Cc3ccccc3)C(=O)NC3CCCCC3)[C@@H](O)[C@H]2O)c(=O)[nH]1	none (no result: Efflux pump inh, TAG inh, AHR activator, Tb MetRS inh)
Cc1cccc(-n2c(=S)[nH]c3c(oc4ccccc43)c2=O)c1	AHR activator 62
CCOCC(=O)Nc1c(C(=O)OCC)oc2ccccc12	AHR activator 68 (no result: TAG inh)
COc1ccc(Cl)cc1NC(=O)c1cnc2n(c1=O)CCS2	none
O=C(/C=C\c1cn(-c2ccccc2)nc1-c1ccccc1)Nc1nccs1	AHR activator 73.0
COC(=O)[C@@]12CCCCC3=C1N(CCC3)C(=O)[C@H]2CC(=O)NCCc1ccccc1OC	none (no result: Efflux pump inh, TAG inh, AHR activator, Tb MetRS inh)
COc1ccc2cc3cc(C(=O)NCCN4CCN(c5ccccc5F)CC4)oc3nc2c1	none
COc1ccc(-c2nnc(Nc3nc4c(OC)cccc4s3)o2)c(OC)c1	none (no result: TAG inh)
CCOCC(=O)Nc1c(C(=O)Nc2ccc(OC)cc2OC)oc2ccccc12	AHR activator 67 (no result: TAG inh)
Cc1c(C(=O)OCCOC(C)C)[nH]c2c1C(=O)CC(c1ccco1)C2 (centres undefined)	none (no result: SMARCA2 act)
COc1ccc(Nc2nc(C)cc(C)c2C#N)cc1	AHR activator 65
Cc1sc(NC(=O)Nc2ccccc2)c(C(N)=O)c1C	AHR activator 53
COC(=O)C1CN(C(=O)OC(C)(C)C)C2=C1C(=O)CC(C)(C(=O)OC(C)(C)C)C2 (centres undefined)	none (no result: Efflux pump inh, TAG inh, AHR activator, Tb MetRS inh)
Cc1cc(C(=O)NN=C(Cc2ccccc2)Cc2ccccc2)c(C)o1	AHR activator 57.7 (no result: TAG inh)
CSCCC(NC(=O)c1ccc(Cl)cc1)C(=O)OCC(=O)Nc1cc(Cl)ccc1C#N (centres undefined)	AHR activator 56.1
COc1ccc(CCNC(=O)c2cc3c(C)nn(-c4ccccc4)c3s2)cc1OC	none (no result: Efflux pump inh, TAG inh, AHR activator, Tb MetRS inh)
CCOc1cccc(-c2c(C(=O)N/N=C(\C)c3cccnc3)nnn2-c2nonc2N)c1	AHR activator 59.7 (no result: TAG inh)
CCCCOc1ccc(C2(C(=O)O)CCCC2)cc1	none
CCC(=O)Nc1cccc(-c2nnc(-c3cccc(NC(=O)CC)c3)o2)c1	none (no result: TAG inh)
COc1cc(OC)c(C(=O)Nc2cc(Cl)ccc2-n2cncn2)cc1OC	AHR activator 59.2
Cc1cc(/C=C(\C#N)C(=O)NC2CC2)c(C)[nH]1	AHR activator 58 (no result: TAG inh)
O=C1C=C(c2ccccc2)CC(/C=C/c2ccccc2)C1 (centres undefined)	AHR activator 75.2 (no result: TAG inh)
C=CCn1cnc2c(nnn2-c2ccc(Cl)cc2)c1=O	AHR activator 84.4
CCC(NC(=O)c1ccc2c(ccn2Cc2cccc(-c3ccccc3C(=O)O)c2)c1)c1ccccc1 (centres undefined)	none (no result: Efflux pump inh, TAG inh, AHR activator, Tb MetRS inh)
COc1cc(C(=O)NC2CCCCN(Cc3cccc(C(F)(F)F)c3)C2=O)cc(OC)c1OC (centres undefined)	none (no result: Efflux pump inh, TAG inh, AHR activator, Tb MetRS inh)
CCCCOCC1CN(CCCC)S(=O)(=O)c2c(cccc2Sc2ccc(SC)cc2)O1 (centres undefined)	none (no result: Efflux pump inh, TAG inh, AHR activator, Tb MetRS inh)
C=C(C)CNC(=S)N=Nc1c(O)[nH]c2ccc([N+](=O)[O-])cc12	none
Nc1ccn([C@@H]2O[C@H](C(=O)N[C@H](Cc3ccccc3)C(=O)NCC(=O)N3CCOCC3)[C@@H](O)[C@H]2O)c(=O)n1	none (no result: Efflux pump inh, TAG inh, AHR activator, Tb MetRS inh)
